Experimental data reported in publication PMC2913304 (Pharmaceutical research, 2008).
Where two headings read alike, the source gives them in different places. Non-standard residues stand in square brackets, D forms with d. Residues, ends and D or L forms follow the SMILES beside them. Sar = CNCC(=O)O

Experiments:
SKPT cells [1] = experiment: Effect of potential inhibitors on apical uptake of carnosine; assay type: in vitro ADME, rat; conditions: 15-min uptake, apical pH 6.0; for reduction of apical uptake of carnosine: inhibitor 1 and 2 mM
Method in brief: (§1)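 Measured 15-min uptake at 37°C of [3H]substrate (with [14C]mannitol correction) from the apical or basolateral side, co-incubated with or without test compounds (PEPT2 and PHT1 substrates, unlabelled substrate, a cephalosporin). Apical buffer was pH 6.0 and basolateral pH 7.4. Test compounds were 1 mM for basolateral uptake. Results were compared with control by ANOVA and Dunnett's test. n=3–6.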

SKPT cells [2] = conditions: cited from earlier work
SKPT cells [3] = experiment: Effect of potential inhibitors on basolateral uptake of carnosine; assay type: in vitro ADME, rat; conditions: inhibitor 1 mM; 15-min uptake, basolateral pH 7.4
Method in brief: as §1

basolateral transporter = experiment: Concentration-dependent basolateral uptake of carnosine; assay type: in vitro ADME, rat
SKPT cells [4] = experiment: Efflux studies after 2 hr apical preloading of SKPT monolayers; assay type: in vitro ADME, rat
Method in brief: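 Monolayers loaded apically with 10 µM [3H]substrate and [14C]mannitol for 2 h at 37°C, then washed four times with ice-cold buffer. Substrate-free buffer was added to both sides (apical pH 6.0, basolateral pH 7.4) at 37°C. Apical (100 µl) and basolateral (300 µl) samples were taken at set times and replaced. Radioactivity is expressed as percent of cell content after loading. n=3–5.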

[5] = pKa and fractional ionization of carnosine; assay type: physicochemical
SKPT cells [6] = experiment: Proton; assay type: in vitro ADME, rat; conditions: 15-min uptake, 10 µM, donor pH 5.5 to 7.4, basolateral pH 7.4
Method in brief: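 The donor-side pH was varied from 5.5 to 7.4 while the opposite side was held at pH 7.4 (apical uptake) or pH 6.0 (basolateral uptake). Uptake of 10 µM [3H]substrate was measured over 15 min at 37°C. Values were compared with pH 7.4 by ANOVA and Dunnett's test. n=3–6.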

SKPT cells [7] = experiment: Cellular compartment model: influx and efflux clearances of carnosine; assay type: in vitro ADME, rat
Method in brief: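 A three-compartment (apical, cellular, basolateral) mass-balance model gave influx and efflux clearances (µl/min/mg protein). Transepithelial clearances came from 10 µM donor flux experiments. Each influx clearance equals the transcellular clearance divided by the steady-state fraction effluxed to the opposite compartment. These fractions came from efflux studies after 2 h apical loading.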

PEPT2 [8] = biological target: T1, PEPT2 (Rattus norvegicus, UniProt Q63424); conditions: read-out: Km, PEPT2-mediated uptake; rat neonatal astrocytes; cited from earlier work
T1 sequence (Q63424 1-729): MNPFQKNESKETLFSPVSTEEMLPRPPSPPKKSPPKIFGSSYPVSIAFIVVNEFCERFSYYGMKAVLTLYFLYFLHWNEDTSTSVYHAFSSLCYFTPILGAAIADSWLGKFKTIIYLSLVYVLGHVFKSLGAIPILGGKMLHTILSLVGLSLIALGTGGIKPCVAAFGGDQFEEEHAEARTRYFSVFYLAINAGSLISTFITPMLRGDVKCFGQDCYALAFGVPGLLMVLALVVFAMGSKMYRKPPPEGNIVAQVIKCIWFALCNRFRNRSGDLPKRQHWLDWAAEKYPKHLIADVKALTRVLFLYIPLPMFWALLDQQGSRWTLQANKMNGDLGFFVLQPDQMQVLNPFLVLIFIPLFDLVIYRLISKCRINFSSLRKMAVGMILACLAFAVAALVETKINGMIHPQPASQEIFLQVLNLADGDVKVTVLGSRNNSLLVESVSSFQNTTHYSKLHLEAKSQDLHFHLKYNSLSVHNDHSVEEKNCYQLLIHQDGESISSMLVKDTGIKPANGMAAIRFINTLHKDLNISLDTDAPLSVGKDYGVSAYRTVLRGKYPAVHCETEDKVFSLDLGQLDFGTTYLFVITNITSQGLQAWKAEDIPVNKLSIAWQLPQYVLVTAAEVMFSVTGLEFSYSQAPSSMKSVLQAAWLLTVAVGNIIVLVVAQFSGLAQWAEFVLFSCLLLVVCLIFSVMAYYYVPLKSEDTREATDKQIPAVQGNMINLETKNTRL

PEPT2 [9] = biological target: T1, PEPT2; conditions: read-out: Km, PEPT2-mediated uptake; rat choroid plexus whole tissue; cited from earlier work
PEPT2 [10] = biological target: T1, PEPT2; experiment: Concentration-dependent apical uptake of carnosine; assay type: in vitro ADME; conditions: 1–500 µM carnosine, 15-min uptake, pH 6.0
[11] = system: rat choroid plexus primary cell cultures; conditions: cited from earlier work
SKPT cells [12] = experiment: Carnosine intracellular accumulation; assay type: in vitro ADME, rat
Method in brief: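 Rat kidney proximal tubule cells (SV40-transformed) grown on collagen-coated filter inserts and used 4 days after seeding, with no antibiotics for the final 24 h and monolayer resistance checked. Cells were preincubated 10 min at 37°C with apical pH 6.0 and basolateral pH 7.4 buffer. 10 µM [3H]substrate plus [14C]mannitol was added to one side, 37°C timed incubations. Cells washed with ice-cold buffer, solubilised (NaOH/SDS), counted. Values normalised to protein and mannitol-corrected. Concentration ratio used intracellular volume from 3-O-methyl-D-glucose uptake (1–10 mM, 300 min, phloridzin). n=3–5.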

SKPT cells [13] = experiment: Substrate stability studies in SKPT compartments; assay type: in vitro ADME, rat
Method in brief: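 10 µM [3H]substrate applied apically or basolaterally (apical pH 6.0, basolateral pH 7.4) for 5–300 min at 37°C. Donor and receiver media were collected. Cells were washed, sonicated in water, extracted with an equal volume of acetonitrile, and centrifuged at 14,000 g for 10 min at 4°C. Reversed-phase C18 HPLC used isocratic 0.1 M NaH2PO4/0.075% heptafluorobutyric acid at 1 ml/min. Stability was taken from recovery and histidine appearance. n=3.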

[14] = Carnosine transepithelial transport across SKPT cell monolayers; assay type: in vitro ADME, rat; conditions: rat, basolateral-to-apical transcellular flux relative to apical-to-basolateral flux, 10 µM carnosine
Method in brief: (§2)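 Filter-grown SKPT monolayers with apical pH 6.0 (MES/Tris) and basolateral pH 7.4 (HEPES/Tris) buffers at 37°C. 10 µM [3H]substrate with [14C]mannitol was placed in the apical or basolateral donor side. Receiver aliquots were taken over time for scintillation counting. Paracellular flux was corrected with mannitol, and clearances were obtained from flux relative to the 10 µM donor concentration. n=3–5.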

SKPT cells [15] = experiment: as above; assay type: in vitro ADME, rat; conditions: 10 µM in donor compartment, slope of transport vs time
Method in brief: as §2

[16] = substrate: NCCC(=O)N[C@@H](Cc1cnc[nH]1)C(=O)O; experiment: Concentration-dependent apical uptake of carnosine; assay type: in vitro ADME, rat; conditions: other: 1–500 µM carnosine, 15-min uptake, pH 6.0, 37.0 °C
[17] = at 60 min, after 2 hr apical preloading with 10 µM
[18] = single exponential fit of efflux-time profile

Molecule: CN(CC(=O)O)C(=O)CN [GlySar, glycylsarcosine] (H-Gly-[Sar]-OH)
- reduction of apical uptake of carnosine (SKPT cells [1]): 90%
- apical uptake relative to basolateral uptake (SKPT cells [2]; ref 37): about 5 ×
- apical uptake relative to basolateral uptake (SKPT cells [2]; ref 38): about 3.5 ×
- apical-to-basolateral transepithelial flux higher than reverse flux (SKPT cells [2]; ref 38): 28%
- reduction of basolateral uptake of carnosine (SKPT cells [3]): 90–99%

Molecule: N[C@@H](Cc1c[nH]cn1)C(=O)O [histidine, L-histidine]
- effect on apical uptake of carnosine (SKPT cells [1]; inhibitor 1, 2 and 5 mM): unaffected
- effect on basolateral uptake of carnosine (SKPT cells [3]): unaffected

Molecule: NCCC(=O)N[C@@H](Cc1cnc[nH]1)C(=O)O [carnosine, β-alanyl-L-histidine]
- reduction of apical uptake of carnosine (SKPT cells [1]): 96%
- Vmax, basolateral membrane uptake (basolateral transporter; 1–500 µM carnosine, 15-min uptake, pH 7.4): 27.4±1.3 pmol/mg/15min
- lower affinity of basolateral transporter compared to apical transporter (basolateral transporter; Km comparison): 2 fold
- lower capacity of basolateral transporter compared to apical transporter (basolateral transporter; Vmax comparison): 24 fold
- cell-to-apical efflux relative to cell-to-basolateral efflux (SKPT cells [4]; SKPT cells): about 10 times
- carnosine effluxed from cell to apical compartment (SKPT cells [4]; [17]): about 40%
- carnosine effluxed from cell to basolateral compartment (SKPT cells [4]; [17]): about 4%
- fefflux.A (fraction effluxed to apical compartment at steady state) (SKPT cells [4]; single exponential fit): 0.66
- fefflux.B (fraction effluxed to basolateral compartment at steady state) (SKPT cells [4]; single exponential fit): 0.047
- carnosine effluxed from cellular to apical compartment at steady state (SKPT cells [4]; [18]): 66%
- carnosine effluxed to basolateral compartment at steady state (SKPT cells [4]; [18]): 4.7%
- ionized (NH3+) at pH 5.5 ([5]; pH 5.5): 95%
- ionized (NH3+) at pH 6.5 ([5]; pH 6.5): 65%
- ionized (NH3+) at pH 7.4 ([5]; pH 7.4): 15–20%
- pH of maximal apical uptake (SKPT cells [6]): 6.5
- CLBC/CLCA ratio (SKPT cells [7]): 0.8
- CLBC/CLCB ratio (SKPT cells [7]): 32
- CLCB/CLAC ratio (SKPT cells [7]): 0.004
- Km (PEPT2 [8]): 43 µM
- Km (PEPT2 [9]): 39 µM
- reduction of basolateral uptake of carnosine (SKPT cells [3]): 90–99%
- Vmax, apical membrane uptake (PEPT2 [10]): 659±27 pmol/mg/15min
- apical efflux relative to basolateral efflux [11]: about 4 times
- intracellular to extracellular concentration ratio [11]: approximately 135
- time over which uptake was linear, apical surface (SKPT cells [12]; 10 µM carnosine): 60 min
- time over which uptake was linear, basolateral surface (SKPT cells [12]; 10 µM carnosine): 30 min
- basolateral uptake plateau value (SKPT cells [12]; 10 µM carnosine introduced from basolateral compartment): 15 pmol/mg protein
- apical uptake plateau value (SKPT cells [12]; 10 µM carnosine, at 180–300 min): approximately 220 pmol/mg protein
- intracellular to extracellular concentration ratio, basolateral introduction (SKPT cells [12]; 10 µM extracellular): 0.8
- intracellular to extracellular concentration ratio, apical introduction (SKPT cells [12]; 10 µM extracellular, intracellular volume 2.0 µl/mg protein): 11
- stability in donor compartment (SKPT cells [13]; apical or basolateral donor side, up to 300 min of incubation): remained intact
- intact in intracellular compartment at 60 min (SKPT cells [13]; intracellular compartment, 60 min): about 87%
- intact in intracellular compartment at 300 min (SKPT cells [13]; intracellular compartment, 300 min): 81%
- intact in intracellular compartment, first 15 min (SKPT cells [13]; intracellular compartment, first 15 min of incubation): > 94%
- efflux ratio at 10 µM [14]: ~2
- A-to-B transepithelial rate (SKPT cells [15]): 1.99 pmol/min/mg protein
- B-to-A transepithelial rate (SKPT cells [15]): 3.74 pmol/min/mg protein

Molecule: CC1=C(C(=O)O)N2C(=O)[C@@H](NC(=O)[C@H](N)c3ccc(O)cc3)[C@H]2SC1 [cefadroxil]
- reduction of basolateral uptake of carnosine (SKPT cells [3]): 90–99%

B1: PEPT2 (Rattus norvegicus) (protein)
chain: T1 sequence (Q63424 1-729)
- Km [16]: 49 ± 8 µM
